CSN inh: inhibitors of human CSN-mediated cullin deneddylation. Q92905. Purified CSN, SCF-Nedd8-OG deneddylation, fluorescence polarization. inhibition, % at 12.5 µM. 0.38% of 360,000 active. AID 651999;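 active = pattern-corrected inhibition above about 35%, with an unprinted fluorescence ratio check between 0.5 and 1.5, limit read from the data, passing the limit was not always enough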;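 also: 0% = enzyme with substrate and 100% = substrate without enzyme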
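Detection – fluorescence polarization · System – HEK293T-derived human Csn5 enzyme · Controls – substrate-only high control, full reaction low control · Timing – 90 min, room temperature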
HNF4A DNA FP: change in binding of human HNF4 alpha to DNA; 0.3% of 360,000 active; AID 1224865; activity change, % at 10 µM; HNF4a-FITC DNA binding, fluorescence polarization, 1 h; in the data active = activity change above about 30%, passing the limit was not always enough
aDG glyco act: alpha-DG glycosylation activation; Pro5-aDG cells, alpha-DG glycosylation AlphaScreen (IIH6); 0% Pro5, 100% B10-LARGE cell signal; activation, % at 10 µM; 0.22% of 360,000 active; AID 624168;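 active = activation of at least 8% versus controls, or a plate z-score of at least 8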;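 also: Pro5 are CHO cells carrying HIG-tagged alpha-DG that lacks glycosylation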
NR1D1 modulator: modulates human Rev-erb alpha binding to DNA; Rev-erbα–FITC-DNA binding, fluorescence polarization, 90 min; 0.79% of 370,000 active; activity, % at 10 µM;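 active = activity above about 14%, limit read from the data; passing the limit was not always enough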;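 also: 0% = DMSO wells with 35 nM protein and 100% = DMSO wells with 750 nM protein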
CSN deneddyl val: Csn5 (human) deneddylation inhibition, single-concentration validation; AID 720654; 62% of 540 active; inhibition, % at 16.6 µM; Csn5 deneddylation of SCF-Nedd8OG, fluorescence polarization, 90 min; shares compounds with CSN inh; in the data active = inhibition above about 50%;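 also: 0% = DMSO with enzyme and 100% = no enzyme wells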
MMP-2 counter: counter-screen for CSN deneddylation inhibitors: human MMP-2 inhibition; shares compounds with CSN inh; recombinant MMP-2, FRET substrate fluorescence, 60 min; inhibition, % at 16.6 µM; 33% of 540 active; AID 720655;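 active = corrected plate-normalized z-score of 5 or more, or -5 or less, or inhibition of 15% or more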;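 also: plate controls were DMSO wells with enzyme for no effect and buffer wells lacking MMP-2 for full effect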
Target sequence (P08253 whole entry, looked up): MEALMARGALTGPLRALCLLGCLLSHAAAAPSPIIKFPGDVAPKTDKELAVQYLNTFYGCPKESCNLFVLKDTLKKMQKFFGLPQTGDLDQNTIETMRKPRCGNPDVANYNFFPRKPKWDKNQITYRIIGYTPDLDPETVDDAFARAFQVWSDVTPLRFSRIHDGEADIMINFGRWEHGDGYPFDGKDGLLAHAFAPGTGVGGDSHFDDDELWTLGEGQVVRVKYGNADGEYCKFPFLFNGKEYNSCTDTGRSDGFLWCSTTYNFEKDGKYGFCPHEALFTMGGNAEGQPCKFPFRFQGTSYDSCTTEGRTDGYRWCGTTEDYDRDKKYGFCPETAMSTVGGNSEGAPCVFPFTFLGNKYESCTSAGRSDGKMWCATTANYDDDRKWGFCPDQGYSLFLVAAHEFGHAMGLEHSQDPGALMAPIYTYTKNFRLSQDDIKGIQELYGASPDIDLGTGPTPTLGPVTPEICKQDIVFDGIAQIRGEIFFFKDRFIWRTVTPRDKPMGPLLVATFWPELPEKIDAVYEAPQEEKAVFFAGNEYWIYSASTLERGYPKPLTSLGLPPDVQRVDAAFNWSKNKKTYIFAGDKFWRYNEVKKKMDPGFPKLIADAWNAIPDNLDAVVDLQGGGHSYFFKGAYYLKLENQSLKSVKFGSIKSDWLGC
Thrombin counter: thrombin (bovine) inhibition, counter-screen for CSN hits; shares compounds with CSN inh; bovine thrombin cleavage of Ub4-pepOG, fluorescence polarization; inhibition, % at 16.6 µM; 49% of 540 active;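 active = inhibition at or above a set limit, with a fluorescence interference ratio between 0.5 and a set maximum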
* hit, by the source's call; / = no result given; + = active, no number. Rows were chosen to be rich in hits. Some 1.5% of all compounds tested hit in one or more screens of this group.

SMILES | CSN inh | HNF4A DNA FP | aDG glyco act | NR1D1 modulator | CSN deneddyl val | MMP-2 counter | Thrombin counter
CCS(=O)(=O)C1=NN2C(=N)/C(=C\c3ccc(SCc4ccco4)o3)C(=O)N=C2S1 | 116* | 32 | 0 | -28 | -5 | 14 | 54*
Cc1cccc(NC(=O)CSc2nc3ccccc3c3nc(CCc4c(C)n[nH]c4C)nn23)c1 | -3 | 5 | 0 | -15 | / | / | /
CC(C)(C)NCC(O)COc1cccc2c1CCCC2=O (stereo not drawn) | / | / | / | 8 | / | / | /
CCN(CC)c1ccc(-c2sc(Nc3ccccc3)n[n+]2-c2ccc(F)cc2)cc1 | 65* | 148 | 0 | 6 | 146* | 6 | -29
CC(C)N1CCc2c(sc(NC(=O)c3ccc4ccccc4c3)c2C(N)=O)C1 | 57* | 63* | 2 | 3 | + | 1 | 48*
CCOC(=O)[C@]12CCCC=C1N(Cc1ccc(OC)cc1)C(=O)[C@@H]2CC(=O)N1CCN(C(=O)c2ccco2)CC1 | / | / | / | 2 | / | / | /
CCOC(=O)c1c(C)nc2sc3c(=O)n(-c4ccc(C(C)=O)cc4)nnc3c2c1-c1ccc(OC)cc1 | -1 | 4 | 0 | -5 | / | / | /
COc1ccc2c(c1)CO[C@H]([C@H](O)CO)[C@H]2/C=C/c1ccccc1 | / | / | / | 15 | / | / | /
CC(C)N1CCc2c(sc(NC(=O)c3ccc(C(=O)c4ccccc4)cc3)c2C(N)=O)C1 | 9 | 7 | 2 | 3 | / | / | /
Cc1ccc(-n2cccc2/C=C2/C(=N)N3C(=NC2=O)SN=C3S(C)(=O)=O)cc1Cl | 59* | 25 | 0 | -8 | 0 | 9 | 39*
CN(C)c1ccc2nc3ccc(=O)cc-3sc2c1 | 55* | -18 | 5 | -30 | 104* | 26* | 14
Cn1nccc1C(=O)Nc1sc2c(c1C#N)CCCC2 | 5 | 0 | 0 | -2 | / | / | /
Fc1ccc(-c2nc3c4ccccc4ccn3c2CC2CCCCC2)cc1 | 7 | 0 | 4 | -4 | / | / | /
C[C@H](O)[C@@H]1C(=O)N2CCc3c([nH]c4c(-c5ccc6c(c5)OCO6)cccc34)[C@@H]2C[C@@H]1N(C)C(=O)c1ccccc1F | / | / | / | 6 | / | / | /
O=C(/C=C/c1ccco1)Nc1scc(-c2ccccc2)c1C(=O)O | 38* | -36 | 0 | -7 | 25 | 9 | 6
CCOC(=O)CN1C(=O)S/C(=C/C=C/c2ccc(N(C)C)cc2)C1=O | 40* | 46* | 0 | 5 | 62* | -44* | 66*
O=C(CSc1nnc(-c2ccco2)c(-c2ccco2)n1)c1ccccc1 | 37* | -19 | 0 | -12 | 98* | 10 | -13
O=S(=O)(Nc1c(S(=O)(=O)c2ccccc2)c2nc3ccccc3nc2n1C1CCCCC1)c1ccccc1 | 58* | 1 | 2 | 4 | 47 | 1 | 1
Cc1ccc(S(=O)(=O)c2cc3cc(Br)ccc3oc2=O)cc1 | 0 | 1 | 0 | 5 | / | / | /
O=C(c1cc2cc(F)ccc2[nH]1)N1CCc2ccccc21 | -2 | -1 | 0 | 12 | / | / | /
COc1ccc(C)cc1Nc1n[n+](-c2ccccc2)c(-c2ccc(OC)c(OC)c2OC)s1 | -4 | -4 | 0 | 0 | / | / | /
N#C/C(C(=O)NCCc1ccccc1)=C1/N=C(NC(=O)c2cccs2)c2ccccc21 | 3 | 9 | 0 | -7 | / | / | /
Cc1cc(/C=C2\SC(=S)N(C)C2=O)c(C)n1-c1ccccc1O | 39* | 84 | 0 | 4 | 63* | -3 | 37*
Cc1cc(/C=c2\sc3nc4ccccc4n3c2=O)c(C)n1-c1ccc(C(=O)O)cc1 | 35* | -3 | 0 | -4 | 38 | 8 | 27*
COc1ccc(N=Nc2cc(C)ccc2O)cc1 | -4 | -5 | 0 | 5 | / | / | /
SMILES | CSN inh | HNF4A DNA FP | aDG glyco act | NR1D1 modulator | CSN deneddyl val | MMP-2 counter | Thrombin counter
CCN1CCc2c(sc(NC(=O)c3cc4ccccc4cc3OC)c2C(N)=O)C1 | 38* | 37* | 0 | 6 | 56* | -3 | 9
CC(OC(=O)c1ccc(Cl)cc1)C(=O)NCc1ccc2c(c1)OCO2 (stereo not drawn) | 1 | 2 | 0 | 1 | / | / | /
COc1ccc2c(c1)CCCN2C(=O)C1CCCN(S(=O)(=O)c2ccc(Br)s2)C1 (stereo not drawn) | / | / | / | -2 | / | / | /
Cc1ccc2[nH]c(=O)c(CN(CCc3ccccc3)C(c3nnnn3Cc3ccco3)C(C)C)cc2c1 (stereo not drawn) | 38* | 9 | 0 | 1 | 88* | 1 | 14
Cc1ccc(N=C2NC(=O)/C(=C/C=C/c3ccco3)S2)cc1 | 49* | 0 | 0 | -15 | 93* | 17* | -1
O=C(CSc1nc(-c2ccc(F)cc2)nc2c1Cc1ccccc1O2)Nc1cccc(C(=O)O)c1 | 43* | -87 | 0 | -2 | 6 | 30* | 6
Nc1c(/C=C2/C=CC(=O)C(O)=C2)c(=O)nc2sc(CC(=O)N3CCCC3)nn12 | 39* | -2 | 0 | -15 | 25 | 36* | 37*
CCCCNC(=O)C[C@H]1C[C@@]2(C(=O)OC)C(=C[C@H](C3CCCC3)O[C@@H]2C)N(CCc2ccc(OC)c(OC)c2)C1=O | / | / | / | 3 | / | / | /
CCOC(=O)C(C)N1C(=O)S/C(=C\c2ccc(-c3ccccc3C(=O)O)o2)C1=O (stereo not drawn) | 48* | -35 | 0 | -7 | / | 25* | 9
C=CCN1C(=O)[C@@H](CC(=O)NCc2cccc3ccccc23)[C@]2(C(=O)OCC)CCCCC/C=C/12 | / | / | / | 7 | / | / | /
O=C(/C=C/c1ccccc1Cl)Nc1cccnc1 | 6 | 0 | 0 | 0 | / | / | /
NCc1cc2c3c(c1)CCCN3CCC2 | 63* | 11 | 0 | -1 | 88* | -10 | -8
O=C1CCC2(CCC(c3ccccc3)CC2)N1CCCO (stereo not drawn) | / | / | / | 0 | / | / | /
CC(C)C[C@H]1COc2cccc(F)c2S(=O)(=O)N1Cc1cn(Cc2ccc(C(F)(F)F)cc2)nn1 | / | / | / | -1 | / | / | /
O=C(O)CC(C(=O)O)N1C(=O)/C(=C/c2ccc(-c3nc4ccccc4s3)o2)SC1=S (stereo not drawn) | 47* | 9 | 0 | -5 | 82* | 9 | 83*
O=C(O)c1cccc2c1C(=O)c1ccccc1-2 | 2 | -5 | 0 | 1 | / | / | /
COc1ccc(-c2csc(NC(=O)C3=COCCO3)n2)c(OC)c1 | 3 | 4 | 1 | 1 | / | / | /
O=C1c2c(O)ccc(O)c2C(=O)c2c(NCCNCCO)ccc(NCCNCCO)c21 | 44* | 105 | -1 | -22 | -19 | 31* | -18
O=[N+]([O-])c1ccc(/C=C/C2=NN(c3ccccc3)C(c3ccco3)C2)cc1 (stereo not drawn) | 64* | 83* | 0 | 8 | 107* | -18 | 40
N#C/C(=C\c1ccc(N2CCCCC2)o1)C(N)=O | 106* | 168 | 0 | 7 | 198* | -10 | 15

Assay outcomes deposited in PubChem by Sanford-Burnham Center for Chemical Genomics.
